Data taken from ChEMBL document CHEMBL1154008, “Synthesis and in vitro activity of new tetrahydronaphtho[1,2-b]azepine derivatives against Trypanosoma cruzi and Leishmania chagasi parasites” (Bioorg Med Chem Lett, 2009).

Columns and labels:
[1] = Cytotoxicity against african green monkey Vero cells after 72 hrs by MTT assay; type: cell-based; details: chlorocebus sabaeus
How it was run: (§1)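 Vero or transformed THP-1 cells exposed to a 3-fold compound dilution series, in triplicate, for 72 h at 37 °C. Toxicity read by MTT reduction. CC50/CC90 taken as the concentrations killing 50% or 90% of cells. Values are representative of one experiment out of three.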

[2] = tested on: Trypanosoma cruzi; assay: Antiparasitic activity against Trypanosoma cruzi 320I04 intracellular amastigotes infected in african green monkey Vero cells after 72 hrs; type: functional, organism-based; details: 320I04, Vero
[3] = tested on: Trypanosoma cruzi; assay: Antiparasitic activity against Trypanosoma cruzi 320I04 epimastigotes […] after 72 hrs; type: functional, organism-based
How it was run: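 Free parasite forms (T. cruzi 320I04 epimastigotes; L. chagasi MHOM/BR/74/PP75 promastigotes) exposed to compounds for 72 h at 27 °C. IC50/IC90 taken as the concentrations giving 50% or 90% growth inhibition. Values are representative of one experiment out of three.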

[4] = Selectivity index, ratio of CC50 for african green monkey Vero cells to IC50 for Trypanosoma cruzi 320I04 intracellular amastigotes; type: functional
[5] = Selectivity index, ratio of CC50 for african green monkey Vero cells to IC50 for Trypanosoma cruzi 320I04 epimastigotes; type: functional
How it was run: (§2)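 SI calculated as Vero CC50 divided by T. cruzi IC50, or THP-1 CC50 divided by L. chagasi IC50. Both values come from 72 h exposures: parasites at 27 °C, mammalian cells at 37 °C with MTT read-out.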

[6] = Selectivity index, ratio of CC50 for human THP1 cells to IC50 for Leishmania chagasi MHOM/BR/74/PP75 promastigotes; type: functional, THP-1; how it was run: as §2
[7] = Cytotoxicity against human THP1 cells after 72 hrs by MTT assay; type: cell-based; details: THP-1 cells; how it was run: as §1
[8] = tested on: Leishmania chagasi; assay: Antiparasitic activity against Leishmania chagasi MHOM/BR/74/PP75 promastigotes infected in human THP1 cells after 72 hrs; details: MHOM/BR/74/PP75, THP-1, 72 h

IC50 [2] [µM] | IC90 [2] [µM] | IC50 [3] [µM] | IC90 [3] [µM] | IC50 [8] [µM] | IC90 [8] [µM] | SMILES | CC50 at 72 h [1] [µM] | CC90 at 72 h [1] [µM] | Ratio CC50/IC50 [4] | Ratio CC50/IC50 [5] | Ratio CC50/IC50 [6] | CC50 at 72 h [7] [µM] | CC90 at 72 h [7] [µM]
24.3 | > 30 | 14 | 48.5 | 17.9 | 58.7 | COc1cccc([C@@H]2C[C@H](O)Cc3ccc4ccccc4c3N2)c1 | 97.6 | > 200 | 4 | 7 | 10.9 | 195 | > 300
> 100 | > 100 | 1.4 | 29.3 | 40.9 | 209 | O=[N+]([O-])c1ccccc1[C@@H]1C[C@@H]2Cc3ccc4ccccc4c3N1O2 | 40.2 | > 300 | <0.4 | 28.7 | >7.3 | > 300 | > 300
33.4 | > 30 | 16.5 | 42.7 | 41.4 | 134 | Cc1cccc([C@@H]2C[C@H](O)Cc3ccc4ccccc4c3N2)c1 | 87.4 | > 250 | 2.6 | 5.3 | 2.2 | 89.9 | 116
> 100 | > 100 | 17 | 44.1 | 35.2 | 41.2 | Cc1cccc([C@@H]2C[C@@H]3Cc4ccc5ccccc5c4N2O3)c1 | > 300 | > 300 | >3 | >17.6 | >8.5 | > 300 | > 300
> 100 | > 100 | 10.7 | 19.4 | 18.3 | 55.7 | O[C@@H]1Cc2ccc3ccccc3c2N[C@H](c2cccc(Br)c2)C1 | 49.5 | > 250 | 0.5 | 4.6 | 2.3 | 41.7 | > 250
10.6 | > 30 | 0.5 | 11 | 30.6 | 64.6 | O[C@@H]1Cc2ccc3ccccc3c2N[C@H](c2ccccc2Cl)C1 | 96.5 | > 250 | 9.1 | 193 | 2.2 | 66.1 | > 300
16.2 | 83.4 | 38.8 | 105 | 35.4 | 43.1 | Clc1ccc([C@@H]2C[C@@H]3Cc4ccc5ccccc5c4N2O3)cc1 | 287 | > 300 | >17.7 | 7.4 | >8.5 | > 300 | > 300
> 250 | > 250 | 52.7 | > 250 | 22.1 | 45.8 | Clc1ccc([C@@H]2C[C@@H]3Cc4ccc5ccccc5c4N2O3)c(Cl)c1 | 55 | > 250 | <0.2 | 1 | >11.3 | > 250 | > 250
14.8 | > 30 | 1.1 | 11.6 | 21 | 120 | O[C@@H]1Cc2ccc3ccccc3c2N[C@H](c2ccc(F)cc2)C1 | 100 | > 250 | 6.8 | 91.4 | 3.9 | 81.9 | > 250
> 30 | > 30 | 1 | 19.4 | 11 | 28.2 | O[C@@H]1Cc2ccc3ccccc3c2N[C@H](c2ccc(Cl)cc2Cl)C1 | 45.4 | > 200 | <1.5 | 45.4 | 7.2 | 79.4 | 92.7
> 100 | > 100 | 3.2 | 24.8 | 25.9 | 52.9 | O[C@@H]1Cc2ccc3ccccc3c2N[C@H](c2ccc(Cl)cc2)C1 | 95 | > 250 | <1 | 29.7 | 1.4 | 36.2 | 122
13.1 | > 100 | 12.6 | 80.1 | 32.7 | > 300 | Clc1cccc([C@@H]2C[C@@H]3Cc4ccc5ccccc5c4N2O3)c1 | > 300 | > 300 | >22.9 | >23.8 | >9.2 | > 300 | > 300
23.4 | > 30 | 1.4 | 54.9 | 6 | 67.3 | O[C@@H]1Cc2ccc3ccccc3c2N[C@H](c2cccc(Cl)c2)C1 | 30.7 | > 200 | 1.3 | 21.9 | 7.2 | 43.2 | 177
19.3 | > 30 | 5.7 | 35.1 | 46 | 67.1 | O[C@@H]1Cc2ccc3ccccc3c2N[C@H](c2ccccc2)C1 | 108 | > 268 | 5.6 | 18.9 | 2.2 | 102 | > 300
> 100 | > 100 | 11.5 | > 350 | 21.2 | 175 | c1ccc([C@@H]2C[C@@H]3Cc4ccc5ccccc5c4N2O3)cc1 | 72.9 | > 350 | <0.7 | 6.3 | >16.5 | > 350 | > 350
18.4 | 76.3 | 17.5 | 82.3 | 10.4 | 31.3 | Brc1cccc([C@@H]2C[C@@H]3Cc4ccc5ccccc5c4N2O3)c1 | > 250 | > 250 | >13.6 | >14.3 | >24 | > 250 | > 250
89.6 | > 100 | 82.7 | > 300 | 16.4 | 49.5 | COc1cccc([C@@H]2C[C@@H]3Cc4ccc5ccccc5c4N2O3)c1 | > 300 | > 300 | >3.3 | >3.6 | >18.3 | > 300 | > 300
> 100 | > 100 | 11.4 | 176 | 73.4 | > 250 | Brc1ccc([C@@H]2C[C@@H]3Cc4ccc5ccccc5c4N2O3)cc1 | > 250 | > 250 | – | 21.9 | >3.4 | > 250 | > 250
9.9 | 29.7 | 10.2 | 15.9 | 18.5 | 37.1 | O[C@@H]1Cc2ccc3ccccc3c2N[C@H](c2ccc(Br)cc2)C1 | 66.1 | > 200 | 6.7 | 6.5 | 4.3 | 79 | > 200
– | – | – | – | 0.01 | 0.03 | C[C@@H]1[C@H](O)[C@@H](C)/C=C/C=C/C=C/C=C/C=C/C=C/C=C/[C@H](O[C@@H]2O[C@H](C)[C@@H](O)[C@H](N)[C@@H]2O)C[C@@H]2O[C@](O)(C[C@@H](O)C[C@@H](O)[C@H](O)CC[C@@H](O)C[C@@H](O)CC(=O)O[C@H]1C)C[C@H](O)[C@H]2C(=O)O [AMPHOTERICIN B] | – | – | – | – | 17 | 0.17 | 0.18
– | 11 | 4.8 | 17 | – | – | CC1CS(=O)(=O)CCN1/N=C/c1ccc([N+](=O)[O-])o1 (stereo unspecified) [NIFURTIMOX] | 114 | > 300 | – | – | – | – | –
